Variants at the floor of the assay were thinned out.
B1: tRNA (parent)
chain: GUUCCGUUGGCGUAAUGGUAACGCGUCUCCCUCCUAAGGAGAAGACUGCGGGUUCGAGUCCCGUACGGAACG

Variants of: B1
Test: yeast fitness relative to wild type (ratio to wild type); higher = fitter; tRNA-Arg(CCU), competitive growth, 37 C, YPD
How it was run: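 Start and end populations of a pooled competition were compared by 100-nucleotide paired-end sequencing of gene amplicons. The Saccharomyces cerevisiae strains carried tRNA-Arg(CCU) gene variants at the native genomic locus, synthesised with a 3% per-site mutation rate at 69 sites, and competed in YPD at 37°C for 24 hours in six parallel replicates. Darwinian fitness relative to wild type was based on the change in genotype frequencies. Genotypes required ≥ 100 starting reads, and estimates < 0.5 were set to 0.5.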

Point of comparison: GUUCCGUUGGCGUAAUGAUAACGCGUCUCCCUCCUAAGGAGAAGACUGCGGGUUCGAGUCUCGUACGGAACG [G18A C61U], yeast fitness 0.696. Against it:
- GUUCCGUUGGCGUAAUGAUAACGCGUCUCCGUCCUAAGGGGAAGACUGCGGCUUCGAGUCCCGUACGGAACG [G18A C31G A40G G52C] — lower, ≤ 0.5
- GUUCCGUUGGCGUAAUGAUAACGCGUCUCCCUCCUAAGGAGAAGAAUGCGCGUUCGAGUUCCGUACGGAACG [G18A C46A G51C C60U] — lower, ≤ 0.5
- GUUCCGUUGGCGUAAUGAUAACGCGUCUUCAUCCUAAGGAGAAGACUGCGGGUUCGAGUCCCGUGCGGAACG [G18A C29U C31A A65G] — lower, ≤ 0.5
- GUUCCGUUGGCGUAAUGAUAACGCGUCUCCGUCCUAAGGGGAAGACUGUGGCUUCGAGUCCCGUACGGAACG [G18A C31G A40G C49U G52C] — lower, 0.618
- GUUCCGUUGGCGUAAUGAUAACGCGUCUCCCUGGUAAGGAGAAGACUGCGGGUUCGAGUCCCGUACGGAACG [G18A C33G C34G] — lower, ≤ 0.5
- GUUCCGUUGGCGUAAUGAUAACGCGUCUCUCUCCUAAGGACAAGACUGCGGGUUCGAGUCCCGUACGGAACG [G18A C30U G41C] — lower, ≤ 0.5
- GUUCCGUUGGCGUAAUGAUAACGCGUCUCCCUCGUAAGGAGAAGACUCUGGGUUCGAGUCCCGUACGGAACG [G18A C34G G48C C49U] — higher, 0.698
- GUUCCGUUGGCGUAAUGAUAACGCGUCUCCCUCUCAAGGAGAAGACUGCGGGUUCGAGUCCCGUACGGAACG [G18A C34U U35C] — lower, ≤ 0.5
- GUUCCGUUGGCGUAAUGAUAACGCGUCUCCCUCUUAAGGAGACGACUGCGGGGUCGAGUCCCGUACGGAACG [G18A C34U A43C U53G] — lower, ≤ 0.5
- GUUCCGUUGGCGUAAUGAUAACGCGUCUCCAUCCUAAGGAGAAGACUGCGGGUUCCAGUCCCGUACGGAACG [G18A C31A G56C] — lower, ≤ 0.5
- GUUCCGUUGGCGUAAUGAUAACGCGUCUCCCUCCUAAGGAGAAGACUGCGGGUUCGAGUCGCGUACGGAACG [G18A C61G] — lower, 0.681
- GUUCCGUUGGCGUAAUGAUAACACGUCUCCCUACUAAGGAGAAGACUGCGGGUUCGAGUCCCGUCCGGAACG [G18A G23A C33A A65C] — lower, 0.624
- GUUCCGUUGGCGUAAUGAUAACGCGUCUCCCUCCUAAGGAGAAGACUGCGGGUUCGAGUCCGGUACGGAACG [G18A C62G] — lower, 0.676
- GUUCCGUUGGCGUAAUGAUAACGCGUCUCCCUCCUAAGGAGAAGACUGCGGGUUCGAGUCCUGUACGGAACG [G18A C62U] — higher, 0.712
- GUUCCGUUGGCGUAAUGAUAACGCGUCUCCCUCCUAAAGAGAAGACUGCGGGUUCGAGUCCCGUACGGAACG [G18A G38A] — higher, 0.73
- GUUCCGUUGGCGUAAUGAUAACGCGUCUCCCUCCUAAGGAGAAGAAUGCGGGUUCGAGUCCCGCACGGAACG [G18A C46A U64C] — lower, 0.535
- GUUCCGUUGGCGUAAUGAUAACGCGUCUCCCUCAUAAGGAGAAGACCGCGGGUUCGAGUCCCGUACGGAACG [G18A C34A U47C] — lower, ≤ 0.5
- GUUCCGUUGGCGUAAUGAUAACGCGUCUUCAUCCUAAGGAGAAGACUGCGGGUUUGAGUCCCGUACGCAACG [G18A C29U C31A C55U G68C] — lower, ≤ 0.5
- GUUCCGUUGGCGUAAUGAUAACGCGUCUCCCUCUUAAGGAGACGAGUGCGGGUUCGAGUCCCGUACGGAACG [G18A C34U A43C C46G] — lower, ≤ 0.5
- GUUCCGUUGGCGUAAUGAUAACGCGUCUCUCUCCUAAGGAGAAGACUGCGGGUUCGCGUCCCGUACGGAACG [G18A C30U A57C] — lower, ≤ 0.5
- GUUCCGUUGGCGUAAUGAUAACCCGUCUUCGUCCUAAGGAGAAGACUGCGGGUUCGAGUCCCGUACGGAACG [G18A G23C C29U C31G] — lower, ≤ 0.5
- GUUCCGUUGGCGUAAUGAUAACGCGUCUCCCUCCUAAGGAGAAGACUGAGGGUUCGAGUCCCAUACGGAACG [G18A C49A G63A] — lower, ≤ 0.5
- GUUCCGUUGGCGUAAUGAUAACGCGUCUUCCUCCUAAGGAGAAGGCUGCGGGUUCGAGUCCCGUACGGAGCG [G18A C29U A45G A70G] — lower, ≤ 0.5
- GUUCCGUUGGCGUAAUGAUAACCCGUCUCGCUCCUUAGGAGAAGACUGCGGGUUCGAGUGCCGUACGGAACG [G18A G23C C30G A36U C60G] — lower, ≤ 0.5
- GUUCCGUUGGCGUAAUGAUAACGCGUCUCCCUACUCAGGAGAGGACUGCGGGUUGGAGUCCCGUACGGAACG [G18A C33A A36C A43G C55G] — lower, ≤ 0.5
- GUUCCGUUGGCGUAAUGAUAACGCGUCUCCCUCCUAAGGACAAGACUGCGGGUUCGAGUCCCGUACGGAACG [G18A G41C] — lower, 0.658
- GUUCCGUUGGCGUAAUGAUAACGCAUCUCCCUCCUAAGGAGAAGAUUGCGGGUUCGAGUCCCGUACGGAACG [G18A G25A C46U] — lower, 0.508
- GUUCCGUUGGCGUAAUGAUAACGCGUCUUCCUCCUAGGGAGAAGACUGCGGGUUCGAGUCCCGUACGGAACG [G18A C29U A37G] — lower, ≤ 0.5
- GUUCCGUUGGCGUAAUGAUAACGCGUCUUCCUCCUAAGGAGAAGACUGCGGCUUCGAGUCCCGUACGGAACG [G18A C29U G52C] — lower, ≤ 0.5
- GUUCCGUUGGCGUAAUGAUAACGCGUCUCCCUCAUAUGGAGAAGACUGCGGGUUCGAGUCCCGUACGGAACG [G18A C34A A37U] — lower, ≤ 0.5
- GUUCCGUUGGCGUAAUGAUAACGCGUCUCACUCCUAAGGAGAAGACUGCGGGUUCGAAUCCCGUACGUAACG [G18A C30A G58A G68U] — lower, ≤ 0.5
- GUUCCGUUGGCGUAAUGAUAACGCGUCUCCCUUCUAAGGAGAAGACUGCGGGUUCGAGUCCCGUACGGAACG [G18A C33U] — lower, ≤ 0.5
- GUUCCGUUGGCGUAAUGAUAACGCGUCUCCCUGCUAAGGAGAAGACUGCGGGUUCGAGUCCCGUACGGAACG [G18A C33G] — lower, ≤ 0.5
- GUUCCGUUGGCGUAAUGAUAACGCGUCUCCCUCCUAAGGAGAAGACUGCGGGUUCGAGUCCCGUAUGGAACG [G18A C66U] — higher, 0.736
- GUUCCGUUGGCGUAAUGAUAACGCGUCUCCCUCCUAAGGAGAAGACUGCGGGUUCGAGUCCCGUAAGGAACG [G18A C66A] — lower, 0.516
- GUUCCGUUGGCGUAAUGAUAACGCGUCUCCCUCCUAAGGAGAAGACUGGGGGUUCGAGUCCCGUACGGAACG [G18A C49G] — higher, 0.74
- GUUCCGUUGGCGUAAUGAUAACGCGUCUCCCUCCUAAGGAGAAGACUGAGGGUUCGAGUCCCGUACGGAACG [G18A C49A] — lower, 0.606
